A selection: hits, their analogues and other compounds. The true share with any hit is near 5.3%.
T cruzi inh: inhibitors of intracellular T. cruzi growth, primary screen, luminescence, NIH3T3 host cells | inhibition, % (test concentration not listed) | T. cruzi beta-gal in NIH3T3, 90 h | hit rate 1.4% among 300,000;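 active = mean inhibition across valid replicates above about 55%, limit read from the data; inconclusive = mean below that limit but half or more replicates reach it; inactive = mean below it, under half of replicates reach it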;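 also: signal also drops with host cell toxicity which is not excluded here; higher percent means less beta-gal luminescence so fewer parasites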
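Read-out: Parasite load inhibition, % | Test system: Mouse NIH/3T3 fibroblasts infected with β-gal-expressing T. cruzi Tulahuen C4 | Amount: 5,000 cells/well | Medium: DMEM, 2% fetal bovine serum | Signal: GalScreen β-gal luminescence, detergent lysis, 60 min | Timing: 3 h attach, ≥90 h co-culture | Also added: Tulahuen C4 trypomastigotes, 5000/well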
Beta cell apopt: inhibitors of cytokine-induced beta cell apoptosis, primary screen, luminescence; INS-1E cytokine-induced death, ATP luminescence, 48 h; percent of positive-control rescue, neutral wells zero; protection from apoptosis, % (concentration not given with the values); hit rate 0.8% among 300,000;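 active = Every replicate reaches about 75%, or at least half do and their mean reaches it too, limit read from the data; inconclusive = At least half of replicates reach the limit but their mean does not; inactive = Under half of replicates reach the limit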;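 also: higher means more ATP so stronger rescue from cytokine killing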
Calb FLC: C. albicans growth inhibition with fluconazole, primary screen, CaCi-2 strain, Alamar Blue fluorescence | hit rate 0.57% among 300,000 | growth inhibition, % (test concentration not listed) | AID 1979, 2009 | C. albicans CaCi-2 + fluconazole, 48 h;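 active = growth inhibition above about 58% in most replicates, limit read from the data, passing the limit was not always enough; inconclusive = exactly half the replicates above a set limit; inactive = most replicates below a set limit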;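 also: all wells also contain fluconazole at 8 µg/ml as a sub-toxic cotreatment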
NLRP3 yeast inh: NALP3 inflammasome inhibitors in reconstituted yeast, primary screen, luminescence, uHTS; Yeast reconstituted NLRP3/ASC/caspase-1, beta-gal luminescence, 24 h; inhibition, % at 10 µM; hit rate 0.39% among 330,000;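 active = inhibition of 50% or more; inactive = inhibition below 50%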
CSC inhib: cancer stem cell viability inhibitors, primary screen, luminescence. cancer stem cell-like cells viability. inhibition, % at 7.5 µM. hit rate 1.1% among 300,000. AID 2717, 2010; in the data active = inhibition above about 75%; inconclusive = no clear call, values can overlap the other calls; tested in HMLE shEcad cells
Mdm2-MdmX inh: inhibitors of human Mdm2-MdmX association, primary screen, cell-based, luminescence, split luciferase, SaOS-2, uHTS; Protein Mdm4 (Homo sapiens) + E3 ubiquitin-protein ligase Mdm2 (Homo sapiens), …; SaOS-2 split-luciferase Mdm2/MdmX complementation; inhibition, % at 8 µM; hit rate 3% among 330,000;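 active = inhibition of at least 50% at 8 µM in the primary screen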
Target sequence (O15151 whole entry, looked up): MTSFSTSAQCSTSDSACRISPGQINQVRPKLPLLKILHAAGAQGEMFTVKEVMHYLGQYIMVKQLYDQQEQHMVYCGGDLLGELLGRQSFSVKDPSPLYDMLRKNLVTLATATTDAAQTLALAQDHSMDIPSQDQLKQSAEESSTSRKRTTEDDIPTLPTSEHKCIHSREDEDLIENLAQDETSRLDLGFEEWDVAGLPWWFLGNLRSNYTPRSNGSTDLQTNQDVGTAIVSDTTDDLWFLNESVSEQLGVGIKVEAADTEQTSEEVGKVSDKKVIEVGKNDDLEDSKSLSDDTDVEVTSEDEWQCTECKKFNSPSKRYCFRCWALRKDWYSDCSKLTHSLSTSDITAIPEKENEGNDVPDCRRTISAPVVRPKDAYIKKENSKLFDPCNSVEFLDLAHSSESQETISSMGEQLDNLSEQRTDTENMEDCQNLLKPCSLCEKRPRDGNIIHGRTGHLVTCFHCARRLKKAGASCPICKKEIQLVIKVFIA
Target sequence (Q00987 whole entry, looked up): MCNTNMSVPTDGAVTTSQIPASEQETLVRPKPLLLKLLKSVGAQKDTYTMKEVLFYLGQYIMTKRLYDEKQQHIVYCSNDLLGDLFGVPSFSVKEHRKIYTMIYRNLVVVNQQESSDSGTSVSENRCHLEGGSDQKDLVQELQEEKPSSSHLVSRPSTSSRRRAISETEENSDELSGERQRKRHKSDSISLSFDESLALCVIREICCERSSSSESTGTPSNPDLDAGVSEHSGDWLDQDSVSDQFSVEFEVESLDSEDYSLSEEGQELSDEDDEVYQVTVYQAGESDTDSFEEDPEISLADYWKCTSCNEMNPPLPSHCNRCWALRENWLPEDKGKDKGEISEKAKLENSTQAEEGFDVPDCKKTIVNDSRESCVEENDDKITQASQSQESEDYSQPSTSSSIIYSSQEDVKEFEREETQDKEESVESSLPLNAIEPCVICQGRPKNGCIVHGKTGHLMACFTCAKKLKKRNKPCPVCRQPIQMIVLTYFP
Numbers stand for hits.

What do the screens show for `Oc1ccc(-c2nc3ccc4ccccc4c3c3c2CCC3)cc1O`?
T cruzi inh: inactive; Beta cell apopt: inactive; Calb FLC: inactive; NLRP3 yeast inh: inactive; CSC inhib: 108.6; Mdm2-MdmX inh: inactive

Results for CCSc1ccc2cc(OC)ccc2[n+]1CC ?
T cruzi inh: 54.7; Beta cell apopt: inactive; Calb FLC: 75.4; NLRP3 yeast inh: inactive; CSC inhib: inactive; Mdm2-MdmX inh: inactive

Results for CC1=Nc2cc(C(=O)NCCCOC(C)C)ccc2Sc2ccccc21 ?
T cruzi inh: inactive; Beta cell apopt: inactive; Calb FLC: inactive; NLRP3 yeast inh: inactive; CSC inhib: inactive; Mdm2-MdmX inh: inactive

Results for Clc1ccc2c(N/N=C/c3cccc(Br)c3)ccnc2c1 ?
T cruzi inh: inactive; Beta cell apopt: 81; Calb FLC: inactive; CSC inhib: 80

What do the screens show for `Cc1sc(-n2c(C)cc(/C=C3\SC(=S)NC3=O)c2C)c(C#N)c1C`?
T cruzi inh: inactive; Beta cell apopt: inactive; Calb FLC: inactive; NLRP3 yeast inh: inactive; CSC inhib: 78.8; Mdm2-MdmX inh: inactive

How did Cc1[nH]c2ccccc2c1CCN(Cc1cccnc1)C(=S)Nc1cccc(F)c1 do in these assays?
T cruzi inh: 58; Beta cell apopt: inactive; Calb FLC: inactive; NLRP3 yeast inh: inactive; CSC inhib: inactive; Mdm2-MdmX inh: inactive

What do the screens show for `Cc1cc(C)nc(OC(=O)c2ccc(Cl)cc2Cl)n1`?
T cruzi inh: inactive; Beta cell apopt: 85; Calb FLC: inactive; NLRP3 yeast inh: inactive; CSC inhib: inactive; Mdm2-MdmX inh: inactive

What do the screens show for `c1ccc(CN2CCCC3(CCCN(Cc4nc(COc5ccccc5)no4)C3)C2)cc1` (configuration not stated)?
T cruzi inh: 61.4; Beta cell apopt: inactive; Calb FLC: inactive; NLRP3 yeast inh: inactive; CSC inhib: inactive; Mdm2-MdmX inh: inactive

How did Cc1cccn2c(=O)c(C=Nc3ccc(Cl)cc3)c(NCCO)nc12 do in these assays?
T cruzi inh: inactive; Beta cell apopt: inactive; Calb FLC: inactive; NLRP3 yeast inh: inactive; CSC inhib: inactive; Mdm2-MdmX inh: inactive

How did O=C(Oc1ccc2c3c(c(=O)oc2c1)CCCC3)c1cccs1 do in these assays?
T cruzi inh: inactive; Beta cell apopt: inactive; Calb FLC: inactive; NLRP3 yeast inh: inactive; CSC inhib: inactive; Mdm2-MdmX inh: inactive

What do the screens show for `Cc1ccc(-n2nnnc2CNC(=O)c2ccc([N+](=O)[O-])o2)cc1C`?
T cruzi inh: 57; Beta cell apopt: inactive; Calb FLC: inactive; NLRP3 yeast inh: inactive; CSC inhib: inactive; Mdm2-MdmX inh: inactive

Results for COc1ccc(/C=N/OCC(=O)N=Nc2c(O)[nH]c3ccc(Br)cc23)cc1OC ?
T cruzi inh: inactive; Beta cell apopt: inactive; Calb FLC: inconclusive; NLRP3 yeast inh: inactive; CSC inhib: inactive; Mdm2-MdmX inh: inactive

What do the screens show for `CCc1ccc(NC(=O)COc2coc(CN3CCc4ccccc4C3)cc2=O)cc1`?
T cruzi inh: inactive; Calb FLC: inactive; NLRP3 yeast inh: inactive; CSC inhib: inactive; Mdm2-MdmX inh: inactive

What do the screens show for `CCCSc1nsc(NC(=O)C(c2ccccc2)c2ccccc2)n1`?
T cruzi inh: inactive; Beta cell apopt: inactive; Calb FLC: inactive; NLRP3 yeast inh: inactive; CSC inhib: 122; Mdm2-MdmX inh: inactive

Results for COc1ccc(C(C(=O)NC2CCCC2)N(C(=O)c2snc(C(N)=O)c2N)c2cc(C)ccc2OC)cc1OC (configuration not stated) ?
T cruzi inh: inactive; Beta cell apopt: inactive; Calb FLC: inactive; NLRP3 yeast inh: inactive; CSC inhib: inactive; Mdm2-MdmX inh: inactive

Results for CC(C)Cn1c(N)c(C(=O)COC(=O)CC23CC4CC(CC(C4)C2)C3)c(=O)n(C)c1=O ?
T cruzi inh: inactive; Beta cell apopt: 105.2; Calb FLC: inactive; NLRP3 yeast inh: inactive; CSC inhib: inactive; Mdm2-MdmX inh: inactive

How did O=C(CSc1ccc(-c2ccncc2)nn1)N1CCN(c2ccccc2)CC1 do in these assays?
T cruzi inh: inactive; Beta cell apopt: inactive; Calb FLC: inactive; NLRP3 yeast inh: inactive; CSC inhib: inactive; Mdm2-MdmX inh: inactive

Results for CCCCN(CC)Cc1ccc(CNC(=S)Nc2ccc(C)cc2Cl)o1 ?
T cruzi inh: inactive; Beta cell apopt: inactive; Calb FLC: inactive; NLRP3 yeast inh: inactive; CSC inhib: inactive; Mdm2-MdmX inh: inactive

Results for Cc1ccc(S(=O)(=O)NCC(=O)OCC(=O)Nc2ccccc2OC(F)F)cc1 ?
T cruzi inh: inactive; Beta cell apopt: inactive; Calb FLC: inactive; NLRP3 yeast inh: inactive; CSC inhib: inactive; Mdm2-MdmX inh: inactive

How did Clc1ccc(CO/N=C/c2c(-c3ccccc3)nc3n2CCS3)c(Cl)c1 do in these assays?
T cruzi inh: inconclusive; Beta cell apopt: inactive; Calb FLC: inactive; NLRP3 yeast inh: inactive; CSC inhib: 77.7; Mdm2-MdmX inh: inactive

Results for O=C(Nc1cc(Cl)ccc1N1CCOCC1)c1ccc(F)c(S(=O)(=O)N2CCOCC2)c1 ?
Beta cell apopt: inactive; NLRP3 yeast inh: inactive; Mdm2-MdmX inh: inactive

Results for Cc1ccc(S(=O)(=O)N2[C@@H](c3cccc(Cl)c3)C(C(=O)O)=CC[C@H]2c2cccc(Cl)c2)cc1 ?
Beta cell apopt: inactive; NLRP3 yeast inh: inactive; CSC inhib: inactive; Mdm2-MdmX inh: inactive

Results for O=C(Nc1ccc(C(=O)Nc2ccccc2Cl)cc1)c1cccnc1 ?
Beta cell apopt: 99; Calb FLC: inactive; NLRP3 yeast inh: inactive; CSC inhib: inactive; Mdm2-MdmX inh: inactive

How did Cc1c(C(=O)N(C)CCn2ccnc2C)oc2c(F)cccc12 do in these assays?
T cruzi inh: inactive; Calb FLC: inactive; NLRP3 yeast inh: inactive; CSC inhib: inactive; Mdm2-MdmX inh: inactive

What do the screens show for `O=S(=O)(Nc1ccc(-n2cccc2)cc1)c1ccc(Cl)c(Cl)c1`?
Beta cell apopt: inactive; Calb FLC: inactive; NLRP3 yeast inh: inactive; CSC inhib: 84; Mdm2-MdmX inh: inactive

What do the screens show for `CN1CCN(/C=N/c2sc3c(c2C#N)CCCCC3)CC1`?
T cruzi inh: 58; Beta cell apopt: inactive; Calb FLC: inactive; NLRP3 yeast inh: inactive; CSC inhib: inactive; Mdm2-MdmX inh: inactive

How did Cc1cc(C(=O)CN2C(=O)C(=O)N(Cc3ccccc3)C2=O)c(C)n1Cc1ccccc1 do in these assays?
Beta cell apopt: inactive; NLRP3 yeast inh: inactive; CSC inhib: 97; Mdm2-MdmX inh: inactive

What do the screens show for `O=C1/C(=C/c2ccncc2)SC(=S)N1Cc1ccccc1`?
T cruzi inh: inactive; Calb FLC: inactive; NLRP3 yeast inh: inactive; CSC inhib: inactive; Mdm2-MdmX inh: inactive

How did O=[N+]([O-])c1ccc(N2CCN(Cc3ccc([N+](=O)[O-])o3)CC2)cc1 do in these assays?
T cruzi inh: inactive; Beta cell apopt: inactive; Calb FLC: 133.0; NLRP3 yeast inh: inactive; CSC inhib: inactive; Mdm2-MdmX inh: inactive

How did O=C(O)c1ccc(Cl)c(S(=O)(=O)N(Cc2ccccc2)c2ccc(F)cc2)c1 do in these assays?
T cruzi inh: inactive; Beta cell apopt: inactive; Calb FLC: inactive; NLRP3 yeast inh: inactive; CSC inhib: 96; Mdm2-MdmX inh: inactive

Compound activity deposited in PubChem by several laboratories.
